# ChEMBL document CHEMBL1123863, “1-[[[5-(substituted phenyl)-2-oxazolyl]methylene]amino]-2,4- imidazolidinediones, a new class of skeletal muscle relaxants” (1987)
# How the values were obtained:
# Mus musculus = assay: Highest tolerated dose (p.o.) in mice.; format: functional
# How it was run: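 Mice dosed orally with suspensions in 0.5% methylcellulose 4000 at 50, 200, 400 and 800 mg/kg. Muscle relaxation scored over a 2.0-h observation period on a 0 (none) to 4 (severe) scale. Acute toxicity followed for 72 h after dosing; highest tolerated oral dose given in mg/kg.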
# Rattus norvegicus = assay: Inhibition of gastrocnemius twitch tension after a cumulative dose of 36.6 mg/kg iv in rats.; format: functional; conditions: for inhibition in vivo at 36.6 mg/kg: Rattus norvegicus, Gastrocnemius, iv
# How it was run: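 Pithed rat gastrocnemius preparation: adult male Charles River rats (385–400 g), ether anesthesia, tracheotomy, pithed, artificially respired, bilaterally vagotomized. Tubocurarine chloride 0.075 mg/kg iv given for neuromuscular blockade, isolating direct muscle action. Compounds in tetrahydro-2-furanmethanol or DMSO, given iv as sequential 0.83, 2.5, 8.3, 25 mg/kg doses. Percent twitch tension inhibition read after the cumulative dose.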
compound,measurement,setting,value
O=C1CN(/N=C/c2ncc(-c3ccc(Cl)c(Cl)c3)o2)C(=O)N1,HTD,Mus musculus,>800 mg/kg
same,Inhibition,Rattus norvegicus,-82%
O=C1CN(/N=C/c2ncc(-c3cccc(Cl)c3)o2)C(=O)[N-]1.[Na+],HTD,Mus musculus,400 mg/kg
same,inhibition in vivo at 36.6 mg/kg,Rattus norvegicus,-42%
Cc1ccc(-c2cnc(/C=N/N3CC(=O)NC3=O)o2)cc1,HTD,Mus musculus,>800 mg/kg
same,Inhibition,Rattus norvegicus,-65%
O=C1CN(/N=C/c2ncc(-c3ccccc3)o2)C(=O)N1,HTD,Mus musculus,>800 mg/kg
same,Inhibition,Rattus norvegicus,-41%
O=C1CN(/N=C/c2ncc(-c3ccc(Br)cc3)o2)C(=O)[N-]1.[Na+] [AZUMOLENE SODIUM],HTD,Mus musculus,400 mg/kg
same,Inhibition,Rattus norvegicus,-83%
O=C1CN(/N=C/c2ncc(-c3cccc(C(F)(F)F)c3)o2)C(=O)N1,HTD,Mus musculus,400 mg/kg
same,Inhibition,Rattus norvegicus,-56%
COc1ccc(-c2cnc(/C=N/N3CC(=O)[N-]C3=O)o2)cc1.[Na+],HTD,Mus musculus,>800 mg/kg
same,Inhibition,Rattus norvegicus,-58%
O=C1CN(/N=C/c2ncc(-c3ccc(Cl)c(Cl)c3)o2)C(=O)[N-]1.[Na+],HTD,Mus musculus,>800 mg/kg
same,Inhibition,Rattus norvegicus,-71%
O=C1CN(/N=C/c2ncc(-c3ccc(Cl)cc3)o2)C(=O)[N-]1.[Na+],HTD,Mus musculus,400 mg/kg
same,Inhibition,Rattus norvegicus,-81%
O=C1CN(/N=C/c2ncc(-c3ccc(F)cc3)o2)C(=O)N1,HTD,Mus musculus,>800 mg/kg
same,Inhibition,Rattus norvegicus,-70%
O=C1CN(/N=C/c2ccc(-c3ccc([N+](=O)[O-])cc3)o2)C(=O)[N-]1.[Na+] [DANTROLENE SODIUM],HTD,Mus musculus,>400 mg/kg
same,inhibition in vivo at 36.6 mg/kg,Rattus norvegicus,-80%
O=C1CN(/N=C/c2ncc(-c3ccc(F)cc3)o2)C(=O)[N-]1.[Na+],HTD,Mus musculus,400 mg/kg
same,Inhibition,Rattus norvegicus,-75%
Cc1ccc(-c2cnc(/C=N/N3CC(=O)[N-]C3=O)o2)cc1.[Na+],HTD,Mus musculus,>800 mg/kg
same,Inhibition,Rattus norvegicus,-62%
O=C1CN(/N=C/c2ncc(-c3ccc(Cl)cc3)o2)C(=O)N1,HTD,Mus musculus,>800 mg/kg
same,Inhibition,Rattus norvegicus,-80%
O=C1CN(/N=C/c2ncc(-c3cccc(C(F)(F)F)c3)o2)C(=O)[N-]1.[Na+],HTD,Mus musculus,50 mg/kg
same,Inhibition,Rattus norvegicus,-69%
O=C1CN(/N=C/c2ncc(-c3ccccc3)o2)C(=O)[N-]1.[Na+],HTD,Mus musculus,200 mg/kg
same,Inhibition,Rattus norvegicus,-49%
COc1ccc(-c2cnc(/C=N/N3CC(=O)NC3=O)o2)cc1,HTD,Mus musculus,>800 mg/kg
same,Inhibition,Rattus norvegicus,-47%
O=C1CN(/N=C/c2ncc(-c3ccc([N+](=O)[O-])cc3)o2)C(=O)N1,HTD,Mus musculus,>800 mg/kg
same,Inhibition,Rattus norvegicus,-86%
O=C1CN(/N=C/c2ncc(-c3ccc([N+](=O)[O-])cc3)o2)C(=O)[N-]1.[Na+],HTD,Mus musculus,>800 mg/kg
same,Inhibition,Rattus norvegicus,-84%
O=C1CN(/N=C/c2ncc(-c3ccc(Br)cc3)o2)C(=O)N1 [AZUMOLENE],HTD,Mus musculus,>800 mg/kg
same,Inhibition,Rattus norvegicus,-82%
O=C1CN(/N=C/c2ncc(-c3ccccc3[N+](=O)[O-])o2)C(=O)N1,HTD,Mus musculus,>800 mg/kg
same,inhibition in vivo at 36.6 mg/kg,Rattus norvegicus,0%
